ChEMBL document CHEMBL1141177, “The novel L- and D-amino acid derivatives of hydroxyurea and hydantoins: synthesis, X-ray crystal structure study, and cytostatic and antiviral activity evaluations” (J Med Chem, 2005)
pIC50: −log10 of the molar value. In brackets after ≈: the same amount, converted by molar mass.

Assays:
HEp-2 = experiment: Inhibition of laryngeal carcinoma cell line (Hep-2) growth; assay type: functional, cell-based; conditions: Homo sapiens
Method in brief: (§1)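 Monolayers in DMEM with 10% FBS, 2 mM L-glutamine, penicillin/streptomycin, 37 °C, 5% CO2. Cells seeded on day 0, then compounds added in 5- and 10-fold dilutions (10^-8–10^-4 M) for 72 h. MTT read-out at 570 nm. Percent growth calculated relative to time-zero and untreated OD. Quadruplicates in three experiments; IC50 by linear interpolation, highest concentration reported as ">" when not reached.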

HeLa = experiment: Inhibition of cervical carcinoma cell line (HeLa) growth; assay type: functional, cell-based; conditions: Homo sapiens; method in brief: as §1
WI-38 = experiment: Inhibition of normal human fibroblast cell line (WI 38) growth; assay type: functional, cell-based; method in brief: as §1
MOLT-4 = experiment: Inhibition of human T-lymphocyte cell line (Molt4/C8) growth; assay type: functional, cell-based
MCF7 = experiment: Inhibition of breast carcinoma cell line (MCF-7) growth; assay type: functional, cell-based; conditions: Homo sapiens; method in brief: as §1
SW-620 = experiment: Inhibition of colon carcinoma cell line (SW 620) growth; assay type: functional, cell-based; conditions: Homo sapiens; method in brief: as §1
MIA PaCa-2 = experiment: Inhibition of pancreatic carcinoma cell line (MiaPaCa-2) growth; assay type: functional, cell-based; conditions: Homo sapiens; method in brief: as §1
L1210 = experiment: Inhibition of murine leukemia cells (L1210) growth; assay type: functional, cell-based; conditions: Mus musculus
HEL [1] = experiment: Minimum cytotoxic concentration of compound that causes alteration of cell morphology in human embryonic lung cells; assay type: functional
Method in brief: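 Human embryonic lung (HEL) cells were examined microscopically. MCC is the minimum concentration that causes a detectable alteration of cell morphology.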

Human alphaherpesvirus 3 [2] = experiment: Effective concentration of compound required to reduce plaque formation by OKA strain of thymidine kinase positive VZ virus TK+ in human embryonic lung cells; assay type: functional, organism-based; conditions: Human alphaherpesvirus 3, lung
HEL [3] = experiment: Cytotoxic concentration to reduce the 50% cell growth of human embryonic lung cells; assay type: functional
Human alphaherpesvirus 3 [4] = experiment: Reduction of plaque formation by VZV07/1 strain of thymidine kinase(TK-) deficient VZ virus in human embryonic lung cells; assay type: functional, organism-based; conditions: Human alphaherpesvirus 3, lung
[5] = Effective concentration required to reduce plaque formation by AD-169 strain of CMV virus in Human embryonic lung cells; assay type: functional, cell-based
Method in brief: (§2)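 Plaque reduction assay in human embryonic lung (HEL) cell cultures, virus input 100 plaque forming units. Viruses: CMV strains AD-169 and Davis, VZV TK+ strain OKA and TK− strain 07/1. EC50 is the concentration that reduces virus plaque formation by 50%.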

[6] = Effective concentration required to reduce plaque formation by Davis strain of CMV virus in Human embryonic lung cells; assay type: functional, cell-based; method in brief: as §2
[7] = Homo sapiens, HEL, read-out: CC50

O=C(NO)NC(C(=O)NC(c1ccccc1)c1ccccc1)c1ccccc1 (stereo not drawn)
pIC50 (HEp-2): 4.08
pIC50 (HeLa): 4.38
pIC50 (WI-38): < 4.00
pIC50 (MOLT-4): 4.41
pIC50 (MCF7): 4.08
pIC50 (SW-620): 4.20
pIC50 (MIA PaCa-2): 4.50
pIC50 (L1210): 4.74

CCC(C)C(NC(=O)n1nnc2ccccc21)C(=O)NC1CCCCC1 (stereo not drawn)
pIC50 (MOLT-4): 4.01

CC(C)C(NC(=O)NO)C(=O)NC1CCCC1 (stereo not drawn)
pIC50 (HEp-2): 4.48
pIC50 (HeLa): < 4.00
pIC50 (WI-38): < 4.00
pIC50 (MOLT-4): < 3.70
pIC50 (MCF7): < 4.00
pIC50 (SW-620): < 4.00
pIC50 (MIA PaCa-2): < 4.00
pIC50 (L1210): < 3.70

CCC(C)C(NC(=O)n1nnc2ccccc21)C(=O)NCc1ccccc1 (stereo not drawn)
pIC50 (MOLT-4): 4.02

O=C(NO)NC(Cc1ccccc1)C(=O)NC(c1ccccc1)c1ccccc1 (stereo not drawn)
pIC50 (HEp-2): 4.21
pIC50 (HeLa): 4.40
pIC50 (WI-38): 4.48
pIC50 (MOLT-4): 4.68
pIC50 (MCF7): 4.36
pIC50 (SW-620): 4.18
pIC50 (MIA PaCa-2): 4.39
pIC50 (L1210): 4.74

O=C(NO)NC(Cc1ccccc1)C(=O)NC1CCCC1 (stereo not drawn)
pIC50 (HEp-2): < 4.00
pIC50 (HeLa): < 4.00
pIC50 (WI-38): < 4.00
pIC50 (MOLT-4): < 3.70
pIC50 (MCF7): < 4.00
pIC50 (SW-620): < 4.00
pIC50 (MIA PaCa-2): < 4.00
pIC50 (L1210): 3.84

CC(C)C(NC(=O)NO)C(=O)NC1CCCCC1 (stereo not drawn)
pIC50 (HEp-2): < 4.00
pIC50 (HeLa): < 4.00
pIC50 (WI-38): 4.23
pIC50 (MOLT-4): < 4.00
pIC50 (MCF7): < 4.00
pIC50 (SW-620): < 4.00
pIC50 (MIA PaCa-2): < 4.00
pIC50 (L1210): < 4.00

O=C(NO)NC(Cc1ccccc1)C(=O)NCc1ccccc1 (stereo not drawn)
pIC50 (HEp-2): < 4.00
pIC50 (HeLa): < 4.00
pIC50 (WI-38): < 4.00
pIC50 (MOLT-4): 4.92
pIC50 (SW-620): < 4.00
pIC50 (MIA PaCa-2): < 4.00
pIC50 (L1210): 4.77

O=C(NCC1CCCCC1)C(NC(=O)n1nnc2ccccc21)c1ccccc1 (stereo not drawn)
MCC (HEL [1]): ≥ 16 µg/mL
EC50 (Human alphaherpesvirus 3 [2]): > 3.2 mg/L
pIC50 (HEp-2): 4.16
pIC50 (HeLa): 4.10
pIC50 (WI-38): < 4.00
pIC50 (MOLT-4): 4.14
CC50 (HEL [3]; [7]): 43.4 mg/L (≈ 111 µM)
EC50 (Human alphaherpesvirus 3 [4]): > 3.2 mg/L
pIC50 (MCF7): 4.45
pIC50 (SW-620): < 4.00
EC50 [5]: > 16 mg/L
pIC50 (MIA PaCa-2): 4.14
pIC50 (L1210): 4.01

O=C(NC1CCCC1)C(Cc1ccccc1)NC(=O)n1nnc2ccccc21 (stereo not drawn)
MCC (HEL [1]): 16 µg/mL
EC50 (Human alphaherpesvirus 3 [2]): > 3.2 mg/L
pIC50 (HEp-2): 4.02
pIC50 (HeLa): 4.27
pIC50 (WI-38): < 4.00
pIC50 (MOLT-4): 4.21
CC50 (HEL [3]; [7]): 15.5 mg/L (≈ 41.1 µM)
EC50 (Human alphaherpesvirus 3 [4]): > 3.2 mg/L
EC50 [6]: > 3.2 mg/L
pIC50 (MCF7): 4.04
pIC50 (SW-620): < 4.00
EC50 [5]: > 3.2 mg/L
pIC50 (MIA PaCa-2): < 4.00
pIC50 (L1210): 4.17

O=C(NO)NC(C(=O)Nc1ccccc1)c1ccccc1 (stereo not drawn)
pIC50 (MOLT-4): < 3.70

O=C(NO)NC(C(=O)NCc1ccccc1)c1ccccc1 (stereo not drawn)
pIC50 (MOLT-4): 4.77

CCC(C)C(NC(=O)n1nnc2ccccc21)C(=O)NC1CCCC1 (stereo not drawn)
pIC50 (MOLT-4): 4.03

CCC(C)C(NC(=O)NO)C(=O)NC(c1ccccc1)c1ccccc1 (stereo not drawn)
pIC50 (MOLT-4): 4.25

O=C(NC1CCCCC1)C(NC(=O)n1nnc2ccccc21)c1ccccc1 (stereo not drawn)
MCC (HEL [1]): ≥ 16 µg/mL
EC50 (Human alphaherpesvirus 3 [2]): > 0.64 mg/L
pIC50 (HEp-2): 4.16
pIC50 (HeLa): 4.17
pIC50 (WI-38): < 4.00
pIC50 (MOLT-4): 4.04
CC50 (HEL [3]; [7]): 15 mg/L (≈ 39.7 µM)
EC50 (Human alphaherpesvirus 3 [4]): > 3.2 mg/L
EC50 [6]: > 16 mg/L
pIC50 (MCF7): 4.24
pIC50 (SW-620): < 4.00
EC50 [5]: > 3.2 mg/L
pIC50 (MIA PaCa-2): ≤ 4.00
pIC50 (L1210): 4.02

CCC(C)C1NC(=O)N(C2CCCCC2)C1=O (stereo not drawn)
pIC50 (MOLT-4): < 3.70

CC(C)C(NC(=O)n1nnc2ccccc21)C(=O)NC1CCCC1 (stereo not drawn)
MCC (HEL [1]): > 200 µg/mL
EC50 (Human alphaherpesvirus 3 [2]): > 80 mg/L
pIC50 (HEp-2): 4.22
pIC50 (HeLa): 4.02
pIC50 (WI-38): ≤ 4.00
pIC50 (MOLT-4): < 3.70
EC50 (Human alphaherpesvirus 3 [4]): > 200 mg/L
EC50 [6]: > 200 mg/L
pIC50 (MCF7): 4.10
pIC50 (SW-620): < 3.70
EC50 [5]: > 200 mg/L
pIC50 (MIA PaCa-2): < 4.00
pIC50 (L1210): < 3.70

O=C(NC(c1ccccc1)c1ccccc1)C(Cc1ccccc1)NC(=O)n1nnc2ccccc21 (stereo not drawn)
MCC (HEL [1]): 80 µg/mL
EC50 (Human alphaherpesvirus 3 [2]): > 0.13 mg/L
pIC50 (HEp-2): 4.39
pIC50 (HeLa): 4.52
pIC50 (WI-38): 4.84
pIC50 (MOLT-4): 4.82
CC50 (HEL [3]; [7]): 17.3 mg/L (≈ 36.4 µM)
EC50 (Human alphaherpesvirus 3 [4]): > 0.13 mg/L
pIC50 (MCF7): 4.79
pIC50 (SW-620): 4.42
EC50 [5]: > 16 mg/L
pIC50 (MIA PaCa-2): 4.62
pIC50 (L1210): 4.77

O=C(NO)NC(Cc1ccccc1)C(=O)N1CCCC1 (stereo not drawn)
pIC50 (HEp-2): ≤ 4.00
pIC50 (HeLa): < 4.00
pIC50 (WI-38): ≤ 4.00
pIC50 (MOLT-4): 3.72
pIC50 (MCF7): < 4.00
pIC50 (SW-620): < 4.00
pIC50 (MIA PaCa-2): < 4.00
pIC50 (L1210): < 3.70

CCC(C)C(NC(=O)n1nnc2ccccc21)C(=O)NC(c1ccccc1)c1ccccc1 (stereo not drawn)
pIC50 (MOLT-4): 4.10

O=C(NCc1ccccc1)C(Cc1ccccc1)NC(=O)n1nnc2ccccc21 (stereo not drawn)
pIC50 (MOLT-4): 3.84

O=C(NC1CCCCC1)C(Cc1ccccc1)NC(=O)n1nnc2ccccc21 (stereo not drawn)
MCC (HEL [1]): 80 µg/mL
pIC50 (HEp-2): 4.19
pIC50 (HeLa): 4.46
pIC50 (WI-38): 4.20
pIC50 (MOLT-4): 3.94
CC50 (HEL [3]; [7]): 33 mg/L (≈ 84.3 µM)
EC50 [6]: > 16 mg/L
pIC50 (MCF7): 4.68
pIC50 (SW-620): 3.96
EC50 [5]: > 16 mg/L
pIC50 (MIA PaCa-2): ≤ 4.00
pIC50 (L1210): 3.90

O=C(NO)NC(Cc1ccccc1)C(=O)NC1CCCCC1 (stereo not drawn)
pIC50 (HEp-2): 4.03
pIC50 (HeLa): 4.24
pIC50 (WI-38): < 4.00
pIC50 (MOLT-4): 4.72
pIC50 (MCF7): ≤ 4.00
pIC50 (SW-620): 4.00
pIC50 (MIA PaCa-2): 4.51
pIC50 (L1210): 4.74

CCC(C)C(NC(=O)NO)C(=O)NC1CCCC1 (stereo not drawn)
pIC50 (MOLT-4): < 4.00

CCC(C)C1NC(=O)N(Cc2ccccc2)C1=O (stereo not drawn)
pIC50 (MOLT-4): < 3.70

O=C(C(Cc1ccccc1)NC(=O)n1nnc2ccccc21)N1CCCC1 (stereo not drawn)
MCC (HEL [1]): > 200 µg/mL
EC50 (Human alphaherpesvirus 3 [2]): 117 mg/L (≈ 322 µM)
pIC50 (HEp-2): ≤ 4.00
pIC50 (HeLa): < 4.00
pIC50 (WI-38): < 4.00
pIC50 (MOLT-4): 3.91
CC50 (HEL [3]; [7]): 148 mg/L (≈ 406 µM)
EC50 (Human alphaherpesvirus 3 [4]): 106 mg/L (≈ 292 µM)
EC50 [6]: > 200 mg/L
pIC50 (MCF7): ≤ 4.00
pIC50 (SW-620): < 4.00
EC50 [5]: > 200 mg/L
pIC50 (MIA PaCa-2): < 4.00
pIC50 (L1210): 3.88

CCC(C)C(NC(=O)NO)C(=O)NCc1ccccc1 (stereo not drawn)
pIC50 (MOLT-4): 3.90

O=C(NO)NC(C(=O)N1CCCCC1)c1ccccc1 (stereo not drawn)
pIC50 (HEp-2): < 4.00
pIC50 (HeLa): < 4.00
pIC50 (WI-38): 5.17
pIC50 (MOLT-4): 3.90
pIC50 (MCF7): < 4.00
pIC50 (SW-620): < 4.00
pIC50 (MIA PaCa-2): < 4.00
pIC50 (L1210): 4.10

CCC(C)C1NC(=O)N(C2CCCC2)C1=O (stereo not drawn)
pIC50 (MOLT-4): < 3.70

CCC(C)C(NC(=O)NO)C(=O)NC1CCCCC1 (stereo not drawn)
pIC50 (HEp-2): < 4.00
pIC50 (HeLa): < 4.00
pIC50 (WI-38): < 4.00
pIC50 (MOLT-4): 3.82
pIC50 (MCF7): < 4.00
pIC50 (SW-620): < 4.00
pIC50 (MIA PaCa-2): < 4.00
pIC50 (L1210): 4.05

Nc1nc2c(ncn2COCCO)c(=O)[nH]1 [ACYCLOVIR]
MCC (HEL [1]): > 400 µg/mL
CC50 (HEL [3]): 200 mg/L (≈ 888 µM)
CC50 (HEL [3]; [7]): 200 mg/L (≈ 888 µM)
